Laboratory results from ChEMBL document CHEMBL1687698, “Discovery of INCB9471, a Potent, Selective, and Orally Bioavailable CCR5 Antagonist with Potent Anti-HIV-1 Activity” (ACS Med Chem Lett, 2010).
pIC50, pKd: −log10 of the molar value. Values belong to the compound of their own block, whether it stands above or below them. Activity calls are given as the source filed them. No cut-off for these calls is given here.

Legend:
[1] = target: T1, C-C chemokine receptor type 5 (Homo sapiens, UniProt P51681); assay: Displacement of [125I]MIP-1beta from CCR5 in IL-10-stimulated human monocytes; type: cell-based
[2] = tested on: Human immunodeficiency virus 1; assay: Antiviral activity against HIV-1 ADA infected in PHA-stimulated human PBMC cells assessed as viral p24 core protein level after 7 days by ELISA; type: functional, organism-based; details: Human immunodeficiency virus 1, ADA, 168 h
Procedure, shortened: (§1)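 Human PBMC activated with PHA, then infected with HIV-1 (ADA or BaL strain). Infectivity was read as viral p24 core protein in the culture supernatants.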

[3] = tested on: Human immunodeficiency virus 1; assay: Antiviral activity against HIV-1 BaL infected in PHA-stimulated human PBMC cells assessed as viral p24 core protein level after 7 days by ELISA; type: functional, organism-based; details: Human immunodeficiency virus 1, BaL, 168 h; procedure, shortened: as §1
[4] = Half life in rat at 1 mg/kg, iv; type: ADME, organism-based; design: dose 1 mg/kg, route intravenous; details: in vivo
[5] = AUC in dog at 20 mg/kg, po; type: ADME, organism-based, Canis lupus familiaris; design: dose 20 mg/kg, route oral; details: plasma
[6] = Permeability across basolateral to apical side in human Caco2 cells; type: ADME, cell-based; details: Caco-2, read-out: permeability
Rattus norvegicus = assay: Volume of distribution in rat at 1 mg/kg, iv; type: ADME, organism-based; design: dose 1 mg/kg, route intravenous; details: in vivo
[7] = Oral bioavailability in rat at 20 mg/kg; type: ADME, organism-based; details: in vivo
[8] = target: T1, C-C chemokine receptor type 5; assay: Antagonist activity at CCR5 assessed as inhibition of intracellular calcium mobilization; type: functional, cell-based
[9] = Half life in dog at 20 mg/kg, po; type: ADME, organism-based, Canis lupus familiaris; design: dose 20 mg/kg, route oral; details: in vivo
[10] = tested on: Human immunodeficiency virus 1; assay: Antiviral activity against HIV-1 R5 clade E infected in human PBMC cells; type: functional; details: Human immunodeficiency virus 1, R5 clade E
[11] = Cmax in dog at 20 mg/kg, po; type: ADME, organism-based, Canis lupus familiaris; design: dose 20 mg/kg, route oral; details: in vivo
[12] = Plasma concentration in rat at 20 mg/kg, po after 24 hrs; type: ADME, organism-based; design: dose 20 mg/kg, route oral
[13] = Cmax in rat at 20 mg/kg, po; type: ADME, organism-based; design: dose 20 mg/kg, route oral; details: in vivo
Cytochrome P450 2D6 = Cytochrome P450 2D6 (Homo sapiens, UniProt P10635); assay: Inhibition of CYP2D6; type: ADME
[14] = tested on: Human immunodeficiency virus 1; assay: Antiviral activity against HIV-1 R5 clade B infected in human PBMC cells; type: functional; details: Human immunodeficiency virus 1, R5 clade B
[15] = tested on: Human immunodeficiency virus 1; assay: Antiviral activity against HIV-1 R5 clade F infected in human PBMC cells; type: functional; details: Human immunodeficiency virus 1, R5 clade F
[16] = tested on: Human immunodeficiency virus 1; assay: Antiviral activity against HIV-1 R5 clade D infected in human PBMC cells; type: functional; details: Human immunodeficiency virus 1, R5 clade D
[17] = Half life in rat at 20 mg/kg, po; type: ADME, organism-based; design: dose 20 mg/kg, route oral; details: in vivo
Cytochrome P450 2C19 = Cytochrome P450 2C19 (Homo sapiens, UniProt P33261); assay: Inhibition of CYP2C19; type: ADME
[18] = tested on: Human immunodeficiency virus 1; assay: Antiviral activity against HIV-1 R5 clade C infected in human PBMC cells; type: functional; details: Human immunodeficiency virus 1, R5 clade C
[19] = Induction of Cytochrome P450 up to 30 uM; type: ADME
[20] = Oral bioavailability in dog at 20 mg/kg; type: ADME, organism-based, Canis lupus familiaris; details: in vivo
[21] = Tmax in rat at 20 mg/kg, po; type: ADME, organism-based; design: dose 20 mg/kg, route oral; details: in vivo
[22] = target: T1, C-C chemokine receptor type 5; assay: Activation of CCR5 in human PBMC cells; type: cell-based
[23] = Systemic clearance in rat at 1 mg/kg, iv; type: ADME, organism-based; design: dose 1 mg/kg, route intravenous; details: in vivo
[24] = target: Voltage-gated inwardly rectifying potassium channel KCNH2 (Homo sapiens, UniProt Q12809); assay: Inhibition of human hERG
Procedure, shortened: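 hERG potassium current was measured by patch clamp, and IC50 was derived from current inhibition.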

[25] = AUC in rat at 1 mg/kg, iv; type: ADME, organism-based; design: dose 1 mg/kg, route intravenous; details: plasma
Cytochrome P450 3A4 = Cytochrome P450 3A4 (Homo sapiens, UniProt P08684); assay: Inhibition of CYP3A4; type: ADME
[26] = tested on: Human immunodeficiency virus 1; assay: Antiviral activity against HIV-1 R5 clade A infected in human PBMC cells; type: functional; details: Human immunodeficiency virus 1, R5 clade A
[27] = tested on: Human immunodeficiency virus 1; assay: Antiviral activity against HIV-1 R5 clade G infected in human PBMC cells; type: functional; details: Human immunodeficiency virus 1, R5 clade G
[28] = tested on: Human immunodeficiency virus 1; assay: Antiviral activity against HIV-1 R5 clade J infected in human PBMC cells; type: functional; details: Human immunodeficiency virus 1, R5 clade J
[29] = target: T1, C-C chemokine receptor type 5; assay: Antagonist activity at CCR5 assessed as inhibition of receptor internalization; type: functional
[30] = Half life in human in repeated dosing regimen; type: ADME, organism-based; details: in vivo
[31] = Half life in dog at 1 mg/kg, iv; type: ADME, organism-based, Canis lupus familiaris; design: dose 1 mg/kg, route intravenous; details: in vivo
Cytochrome P450 1A2 = target: T2, Cytochrome P450 1A2 (Homo sapiens, UniProt P05177); assay: Inhibition of CYP1A2; type: ADME
T2 sequence (P05177 whole entry): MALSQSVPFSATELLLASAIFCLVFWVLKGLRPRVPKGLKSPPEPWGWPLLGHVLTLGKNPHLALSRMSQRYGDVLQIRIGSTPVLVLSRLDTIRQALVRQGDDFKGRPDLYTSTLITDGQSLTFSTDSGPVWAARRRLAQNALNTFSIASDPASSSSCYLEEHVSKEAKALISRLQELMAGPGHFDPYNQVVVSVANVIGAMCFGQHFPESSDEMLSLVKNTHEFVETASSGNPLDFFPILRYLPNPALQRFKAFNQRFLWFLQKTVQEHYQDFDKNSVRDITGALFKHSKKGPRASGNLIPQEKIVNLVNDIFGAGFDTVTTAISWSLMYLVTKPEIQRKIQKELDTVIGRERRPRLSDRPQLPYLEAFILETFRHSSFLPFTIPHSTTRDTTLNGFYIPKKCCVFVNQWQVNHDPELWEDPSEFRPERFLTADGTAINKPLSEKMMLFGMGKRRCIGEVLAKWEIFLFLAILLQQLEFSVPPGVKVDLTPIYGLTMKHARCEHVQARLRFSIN

Cytochrome P450 2C9 = Cytochrome P450 2C9 (Homo sapiens, UniProt P11712); assay: Inhibition of CYP2C9; type: ADME
[32] = Protein binding in human serum assessed as fraction unbound; type: ADME, cell-free
[33] = Systemic clearance in dog at 1 mg/kg, iv; type: ADME, organism-based, Canis lupus familiaris; design: dose 1 mg/kg, route intravenous; details: in vivo
[34] = AUC in dog at 1 mg/kg, iv; type: ADME, organism-based, Canis lupus familiaris; design: dose 1 mg/kg, route intravenous; details: plasma
[35] = AUC in rat at 20 mg/kg, po; type: ADME, organism-based; design: dose 20 mg/kg, route oral; details: plasma
[36] = Tmax in dog at 20 mg/kg, po; type: ADME, organism-based, Canis lupus familiaris; design: dose 20 mg/kg, route oral; details: in vivo
Canis familiaris = assay: Volume of distribution in dog at 1 mg/kg, iv; type: ADME, organism-based, Canis lupus familiaris; design: dose 1 mg/kg, route intravenous; details: in vivo
[37] = target: T1, C-C chemokine receptor type 5; assay: Antagonist activity at CCR5 assessed as inhibition of ERK phosphorylation; type: functional
[38] = tested on: Human immunodeficiency virus 1; assay: Antiviral activity against HIV-1 X4 infected in PBMC cells; type: functional, organism-based

T1 sequence (P51681 whole entry): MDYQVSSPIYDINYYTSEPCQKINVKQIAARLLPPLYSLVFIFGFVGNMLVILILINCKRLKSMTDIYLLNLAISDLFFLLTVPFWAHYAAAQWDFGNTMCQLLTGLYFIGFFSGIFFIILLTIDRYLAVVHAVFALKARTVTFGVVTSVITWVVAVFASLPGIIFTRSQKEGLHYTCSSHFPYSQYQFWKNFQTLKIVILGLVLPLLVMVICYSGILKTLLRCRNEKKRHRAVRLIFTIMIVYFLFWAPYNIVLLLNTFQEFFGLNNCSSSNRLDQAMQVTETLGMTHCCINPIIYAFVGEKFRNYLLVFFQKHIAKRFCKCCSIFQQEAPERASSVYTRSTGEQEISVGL
Chain of Cytochrome P450 2C9 (P11712 whole entry): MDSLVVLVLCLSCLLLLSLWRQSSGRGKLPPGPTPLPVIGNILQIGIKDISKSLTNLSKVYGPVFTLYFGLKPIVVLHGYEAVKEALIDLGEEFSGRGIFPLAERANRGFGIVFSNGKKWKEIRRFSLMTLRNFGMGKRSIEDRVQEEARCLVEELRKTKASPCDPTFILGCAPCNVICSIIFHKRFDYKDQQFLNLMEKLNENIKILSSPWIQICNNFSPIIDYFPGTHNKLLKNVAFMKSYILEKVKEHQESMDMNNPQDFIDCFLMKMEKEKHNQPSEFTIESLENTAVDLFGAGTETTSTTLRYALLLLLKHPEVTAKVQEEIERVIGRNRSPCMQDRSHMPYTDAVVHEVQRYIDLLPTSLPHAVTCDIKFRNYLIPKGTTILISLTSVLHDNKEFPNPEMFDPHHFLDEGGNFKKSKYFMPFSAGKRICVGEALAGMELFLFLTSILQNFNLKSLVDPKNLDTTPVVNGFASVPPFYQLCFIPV
Chain of Cytochrome P450 3A4 (P08684 whole entry): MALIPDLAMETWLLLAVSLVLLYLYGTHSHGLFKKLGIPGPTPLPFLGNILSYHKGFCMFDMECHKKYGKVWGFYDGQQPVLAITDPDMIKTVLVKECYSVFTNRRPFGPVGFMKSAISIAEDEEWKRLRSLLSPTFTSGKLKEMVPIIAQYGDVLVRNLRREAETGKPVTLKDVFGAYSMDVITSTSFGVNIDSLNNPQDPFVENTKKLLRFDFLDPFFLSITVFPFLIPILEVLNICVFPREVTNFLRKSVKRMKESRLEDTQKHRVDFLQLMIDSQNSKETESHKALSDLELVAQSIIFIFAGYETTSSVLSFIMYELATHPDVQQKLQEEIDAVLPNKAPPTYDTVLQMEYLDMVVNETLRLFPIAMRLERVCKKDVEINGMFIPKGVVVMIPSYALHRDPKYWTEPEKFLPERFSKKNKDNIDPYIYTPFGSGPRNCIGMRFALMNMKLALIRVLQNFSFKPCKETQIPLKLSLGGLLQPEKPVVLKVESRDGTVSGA
Chain of Cytochrome P450 2D6 (P10635 whole entry): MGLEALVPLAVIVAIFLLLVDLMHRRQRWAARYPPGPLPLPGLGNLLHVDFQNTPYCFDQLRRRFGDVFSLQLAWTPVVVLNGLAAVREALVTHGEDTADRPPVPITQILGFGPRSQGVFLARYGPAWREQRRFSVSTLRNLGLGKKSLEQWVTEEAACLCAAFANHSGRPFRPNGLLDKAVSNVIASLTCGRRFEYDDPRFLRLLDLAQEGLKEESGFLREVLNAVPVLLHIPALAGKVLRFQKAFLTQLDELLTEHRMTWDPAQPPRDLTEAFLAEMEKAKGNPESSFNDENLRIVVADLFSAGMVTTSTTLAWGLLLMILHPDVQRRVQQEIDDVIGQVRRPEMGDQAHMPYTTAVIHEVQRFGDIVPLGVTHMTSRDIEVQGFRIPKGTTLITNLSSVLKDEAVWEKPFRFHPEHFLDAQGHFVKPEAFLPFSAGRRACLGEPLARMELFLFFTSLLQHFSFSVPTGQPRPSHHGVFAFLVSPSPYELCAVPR
Chain of Voltage-gated inwardly rectifying potassium channel KCNH2 (Q12809 whole entry): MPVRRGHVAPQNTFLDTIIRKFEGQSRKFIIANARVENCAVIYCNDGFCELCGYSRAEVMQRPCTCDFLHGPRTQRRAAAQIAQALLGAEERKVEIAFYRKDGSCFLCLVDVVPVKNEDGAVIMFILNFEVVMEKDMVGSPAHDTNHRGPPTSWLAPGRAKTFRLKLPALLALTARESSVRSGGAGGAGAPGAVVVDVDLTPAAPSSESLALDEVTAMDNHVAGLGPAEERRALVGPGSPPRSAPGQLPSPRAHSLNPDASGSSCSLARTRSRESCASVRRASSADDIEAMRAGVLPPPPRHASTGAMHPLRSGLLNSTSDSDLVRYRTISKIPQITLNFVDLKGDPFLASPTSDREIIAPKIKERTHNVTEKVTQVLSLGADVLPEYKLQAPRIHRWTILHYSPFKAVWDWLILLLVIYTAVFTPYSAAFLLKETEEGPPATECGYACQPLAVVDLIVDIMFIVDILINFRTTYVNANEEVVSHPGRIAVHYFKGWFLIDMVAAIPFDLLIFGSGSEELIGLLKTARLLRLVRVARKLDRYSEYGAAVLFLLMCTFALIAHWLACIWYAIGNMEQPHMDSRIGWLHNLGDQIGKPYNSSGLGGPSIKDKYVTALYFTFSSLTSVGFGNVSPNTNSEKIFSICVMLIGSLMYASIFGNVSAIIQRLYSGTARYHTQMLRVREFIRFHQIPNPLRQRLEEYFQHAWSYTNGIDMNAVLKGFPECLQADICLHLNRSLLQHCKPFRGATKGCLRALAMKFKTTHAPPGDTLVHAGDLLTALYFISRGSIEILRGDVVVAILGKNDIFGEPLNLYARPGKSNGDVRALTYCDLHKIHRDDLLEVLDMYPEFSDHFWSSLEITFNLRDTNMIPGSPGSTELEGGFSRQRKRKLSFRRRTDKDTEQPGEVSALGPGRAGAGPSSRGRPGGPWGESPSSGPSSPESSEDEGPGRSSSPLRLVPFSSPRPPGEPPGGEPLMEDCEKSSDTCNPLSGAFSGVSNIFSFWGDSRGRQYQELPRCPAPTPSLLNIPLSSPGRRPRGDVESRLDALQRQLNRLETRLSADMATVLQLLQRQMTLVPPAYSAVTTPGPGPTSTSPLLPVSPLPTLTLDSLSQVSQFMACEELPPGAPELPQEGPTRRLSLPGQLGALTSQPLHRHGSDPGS
Chain of Cytochrome P450 2C19 (P33261 whole entry): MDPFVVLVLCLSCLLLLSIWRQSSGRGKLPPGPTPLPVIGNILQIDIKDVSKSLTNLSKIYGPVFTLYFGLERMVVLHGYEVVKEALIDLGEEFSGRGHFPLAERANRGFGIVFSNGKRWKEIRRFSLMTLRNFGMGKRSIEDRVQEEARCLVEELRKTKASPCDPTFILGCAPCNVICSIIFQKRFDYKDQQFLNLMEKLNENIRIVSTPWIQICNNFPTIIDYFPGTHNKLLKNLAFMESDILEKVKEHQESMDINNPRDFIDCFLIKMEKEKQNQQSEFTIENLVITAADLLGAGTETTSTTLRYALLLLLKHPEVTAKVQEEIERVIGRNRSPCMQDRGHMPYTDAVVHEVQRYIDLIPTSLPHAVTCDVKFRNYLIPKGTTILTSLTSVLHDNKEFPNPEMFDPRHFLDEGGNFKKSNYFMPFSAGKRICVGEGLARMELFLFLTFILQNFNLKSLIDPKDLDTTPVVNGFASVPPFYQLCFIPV

pIC50 [1]: < 6.00
Compound: CO[C@H]1Cc2cc(C(F)(F)F)ccc2[C@@H]1N1CCN(C2(C)CCN(C(=O)c3c(C)ncnc3C)CC2)C[C@@H]1C

pIC50 [1]: 6.68
Compound: Cc1ncnc(C)c1C(=O)N1CCC(C)(N2CCN([C@@H]3c4ccc(C(F)(F)F)cc4C[C@H]3O)[C@@H](C)C2)CC1

pIC50 [1]: 8.34
pIC50 [2]: 7.92
pIC50 [3]: 7.96
Compound: CO[C@@H]1Cc2cc(C(F)(F)F)ccc2[C@H]1N1CCN(C2(C)CCN(C(=O)c3c(C)ncnc3C)CC2)C[C@@H]1C

pIC50 [1]: < 6.00
Compound: Cc1ncnc(C)c1C(=O)N1CCC(C)(N2CCN([C@H]3c4ccc(C(F)(F)F)cc4C[C@@H]3O)[C@@H](C)C2)CC1

pIC50 [1]: < 6.00
Compound: CCO[C@H]1Cc2cc(C(F)(F)F)ccc2[C@@H]1N1CCN(C2(C)CCN(C(=O)c3c(C)ncnc3C)CC2)C[C@@H]1C

pIC50 [1]: 6.72
Compound: Cc1ncnc(C)c1C(=O)N1CCC(C)(N2CCN(C3CCc4cc(Br)ccc43)[C@@H](C)C2)CC1 (mixture of isomers)

pIC50 [1]: 8.30
pIC50 [3]: 7.72
Compound: Cc1ncnc(C)c1C(=O)N1CCC(C)(N2CCN(C3CCc4cc(C(F)(F)F)ccc43)[C@@H](C)C2)CC1 (single isomer, unassigned)

pIC50 [1]: 8.41
pIC50 [3]: 6.48
Compound: Cc1ncnc(C)c1C(=O)N1CCC(C)(N2CCN(C3CCc4cc(Br)ccc43)[C@@H](C)C2)CC1 (single isomer, unassigned; diastereomer 1)

half-life [4]: 6 h
AUC [5]: 150 µM·h
Papp B→A [6]: 16.5 ×10⁻⁶ cm/s
Vd (Rattus norvegicus): 4.1 L/kg
bioavailability [7]: 100%
pIC50 [1]: 8.19
pIC50 [8]: 7.80
half-life [9]: 17 h
IC90 [10]: 9 nM
Cmax [11]: 14 µM
pIC50 [2]: 9.44
concentration at 24 h [12]: 1.09 µM
Cmax [13]: 4.07 µM
pIC50 (Cytochrome P450 2D6): < 4.60
IC90 [14]: 9 nM
IC90 [15]: 9 nM
IC90 [16]: 9 nM
half-life [17]: 12 h
pIC50 (Cytochrome P450 2C19): < 4.60
IC90 [18]: 9 nM
Activity [19]: Not Active
bioavailability [20]: 95%
Tmax [21]: 3 h
pKd [22]: 8.51
clearance [23]: 10.3 mL/min/kg
AUC [25]: 2.9 µM·h
pIC50 (Cytochrome P450 3A4): < 4.60
IC90 [26]: 9 nM
IC90 [27]: 9 nM
IC90 [28]: 9 nM
pIC50 [29]: 8.82
half-life [30]: 58 h
half-life [31]: 11 h
pIC50 (Cytochrome P450 1A2): < 4.60
pIC50 (Cytochrome P450 2C9): < 4.60
fraction unbound [32]: 0.16
clearance [33]: 3.33 mL/min/kg
AUC [34]: 7.85 µM·h
AUC [35]: 55.2 µM·h
pIC50 [3]: 9.80
Tmax [36]: 0.5 h
Vd (Canis familiaris): 3.8 L/kg
pIC50 [37]: 8.52
Compound: CCO[C@@H]1Cc2cc(C(F)(F)F)ccc2[C@H]1N1CCN(C2(C)CCN(C(=O)c3c(C)ncnc3C)CC2)C[C@@H]1C [INCB-9471]
pIC50 [24]: 5.35
Activity [38]: inactive

pIC50 [2]: 9.25
half-life [30]: 28 h
pIC50 [3]: 9.64
Compound: COC[C@@H](c1ccc(C(F)(F)F)cc1)N1CCN(C2(C)CCN(C(=O)c3c(C)ncnc3C)CC2)C[C@@H]1C [VICRIVIROC]
